Screening results (PubChem BioAssay)
SDO1 yeast rescue: sdo1-depleted yeast growth rescue | z-score at 10 µM | 140,000 compounds, 0.21% hits | S. cerevisiae sdo1-depleted JHY4D growth rescue, OD600 30 h; stronger effect = higher value; pdr5 snq2 efflux-pump mutant strain;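 active means z-score above 3 at both the 24 hr and the 30 hr optical density reads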
TNF necrop inh: blocks TNF-alpha induced death of Jurkat FADD-/- cells | 220,000 compounds, 0.068% hits | activation (protection from cell death), % at 10 µM | Jurkat FADD-/- TNF necroptosis rescue, ATP luminescence, 24 h; 0 = TNF only, 100 = no-TNF cells | AID 463075;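 active means activation, meaning protection from cell death, of at least 50% relative to plate controls; inactive means activation below 50%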;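 further: necroptosis triggered by 40 ng/mL TNF-alpha added together with compound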
L929 necroptosis: L929 zVAD cell death inhibition | 220,000 compounds, 0.38% hits | L929 zVAD necroptosis rescue, ATP luminescence, 24 h; with zVAD 60 µM | AID 1377 | viability rescue, % at 10 µM;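 active means activation, scaled between plate controls, above about 75%, limit read from the data; inactive means activation under that limit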
Rad51 HR inh: Rad51 (human) homologous recombination inhibition; hRad51 DNA strand exchange, fluorescence dequenching; 200,000 compounds, 0.085% hits; AID 1385; inhibition, % at 10 µM; Q06609;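 active means inhibition above 40% at the single screening dose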
Target sequence (Q06609 whole entry, looked up): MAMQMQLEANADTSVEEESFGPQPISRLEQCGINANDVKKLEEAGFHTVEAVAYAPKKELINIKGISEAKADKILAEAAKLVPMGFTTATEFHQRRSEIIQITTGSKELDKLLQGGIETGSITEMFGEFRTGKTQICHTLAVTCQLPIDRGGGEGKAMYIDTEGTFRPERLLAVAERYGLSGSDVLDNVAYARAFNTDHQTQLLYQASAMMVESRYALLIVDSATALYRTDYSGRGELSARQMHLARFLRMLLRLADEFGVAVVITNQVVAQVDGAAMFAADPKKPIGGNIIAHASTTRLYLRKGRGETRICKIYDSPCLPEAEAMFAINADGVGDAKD
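Test system: preformed human Rad51 ssDNA filaments; also added: Donor/quencher-labelled 47-bp dsDNA substrate; doses: 10 µM final, single point; times: 37 °C 15-min filament assembly, 30-min compound preincubation, 15-min exchange; detection: FRET fluorescence dequenching, excitation 485 nm, emission 520 nm; read-out basis: Fluorescence-based percent inhibition, control- and blank-normalised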
zVAD death conf: confirmed blocker of zVAD induced death in L929 cells; shares compounds with L929 necroptosis; L929 zVAD-induced necroptosis rescue, ATP luminescence, 24 h; activation (protection from necroptosis), % at 10 µM; 760 compounds, 16% hits; AID 463117;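 active means mean protection from necroptosis of at least 50% over duplicate tests; inactive means mean protection below 50%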
Numbers stand for hits; i = inactive; nt = no result given. A selection: hits, their analogues and other compounds. The true share with any hit is near 0.64%.

SMILES	SDO1 yeast rescue	TNF necrop inh	L929 necroptosis	Rad51 HR inh	zVAD death conf
COc1ccccc1C1CCN(Cc2c(C)[nH]c3ccccc23)CC1	nt	i	76	i	i
Cc1[nH]nc2c1C(c1c[nH]c3ccccc13)C(C#N)=C(N)O2 (stereo not drawn)	nt	i	76.6	i	i
CCCNC(=O)CS(=O)(=O)Cc1nc(-c2cccc(OC)c2)oc1C	i	i	i	i	nt
CCCN(CCC)CCCNC(=O)c1cc2c(=O)n(C)c3ccccc3c2n1C	i	i	79.5	i	i
O=C(CSc1nc2ccc(Cl)cc2[nH]1)N1CCN(C(=O)c2ccco2)CC1	i	i	85.3	i	i
C(=N\Nc1nc2ccccc2s1)/c1ccco1	i	i	94	i	i
Cc1ccc2c(c1)C(=C(C#N)C#N)C(=O)N2CCN1CCCCC1	nt	i	90	i	i
NCCCCCNC(=O)/C=N\O	i	i	i	i	nt
O=C(c1ccco1)N1CCN(C(=O)c2ccc(COc3ccc(Cl)cc3Cl)o2)CC1	nt	i	86	i	i
O=[N+]([O-])c1cc(-c2nnc(Nc3ccccc3)c3ccccc23)ccc1N1CCOCC1	i	i	98	i	i
CCN(CC)CCNC(=O)c1ccc2c(=O)n(CCc3ccccc3)c(=O)[nH]c2c1	i	i	89	i	i
Clc1ncc(CSc2ccccc2)s1	nt	i	90.6	i	i
Cc1nc2ccccc2nc(=O)c1NNc1ccccc1	i	i	76	nt	i
CC12CCC(C(=O)n3c1nc1ccccc13)C2(C)C (stereo not drawn)	i	i	i	i	nt
COCCN(Cc1ccccc1)C(=S)Nc1ccc(Cl)cc1	nt	i	i	i	nt
CCN(CC)S(=O)(=O)c1cc(C(=O)n2cccn2)c(Cl)cc1Cl	i	i	i	i	nt
Cc1ccc2c(CN3CCOCC3)cc(=O)oc2c1	nt	i	i	i	nt
CCOc1cc(/C=N/Nc2nc(-c3cccs3)c(NC(C)=O)s2)ccc1O	nt	i	i	nt	nt
O=C(Nc1ccccc1)OCc1cnc(Cl)s1	nt	i	i	i	nt
Cc1ccc(-c2noc(CCC(=O)NCCN3CCN(Cc4ccccc4)CC3)n2)cc1	i	i	i	i	nt
Cn1c(=O)cc(SCC(=O)Nc2ccccn2)c2ccccc21	i	i	81	i	i
O=C(Cc1ccccc1)Nn1c(-c2ccccc2)nc2ccccc2c1=O	i	i	i	i	nt
Cc1ccc2c(c1)C(=C(C#N)C#N)C(=O)N2CCN1CCOCC1	nt	i	89	i	i
Cc1ccc2nc(=O)c(NNc3ccccc3)cnc2c1	i	i	nt	nt	nt
CON1C(=O)C(=O)N(OC)C(C)(C)C1(C)C	i	i	i	i	nt
SMILES	SDO1 yeast rescue	TNF necrop inh	L929 necroptosis	Rad51 HR inh	zVAD death conf
CN(C)S(=O)(=O)c1ccc(NC(=O)c2cc3ccccc3o2)cc1	i	i	92	i	i
O=C(/C=C\c1ccc2c(c1)OCO2)CC1(O)C(=O)Nc2ccccc21 (stereo not drawn)	nt	i	i	i	nt
COCCn1c(SCC(=O)Nc2cc(C(C)(C)C)nn2-c2ccccc2)nc2ccccc2c1=O	i	i	i	i	nt
Cc1ccc(OCCN2C(=O)C(=O)c3cc(C)ccc32)cc1	nt	i	i	i	nt
Oc1c(Br)cc(C2N=C(c3ccccc3)NO2)cc1Br (stereo not drawn)	i	i	80	i	i
Cc1ccc(C(C(=O)Nc2ccc(C(C)C)cc2)N(C)C(=O)c2ccc(=O)[nH]c2)cc1 (stereo not drawn)	nt	i	i	nt	nt
CCN(CC)CCNC(=O)c1cc2c(=O)n(C)c3ccccc3c2n1C	i	i	77.2	i	i
CCOC(=O)/C=C1\Nc2ccccc2OC1=O	i	i	94.0	i	i
Cc1csc(N/N=C\c2cccnc2)n1	nt	i	88	i	i
Cc1cccc(C)c1NC(=S)N1CCC(N(C)CC2CCCO2)CC1 (stereo not drawn)	i	i	i	i	nt
CCN(CC)CCCNC(=O)c1cc2c(=O)n(C)c3ccccc3c2n1C	i	i	77.3	i	i
CCOc1cc(/C=C/C(=O)c2ccc(O)cc2)ccc1OCC(=O)N(C)C	i	i	105	i	i
CCOc1ccc(C(=O)NNC2CC(=O)N(Cc3ccc(Cl)cc3)C2=O)cc1OC (stereo not drawn)	nt	i	i	i	nt
Cc1cccc(OCC(=O)Nc2ccccc2-c2ccccc2)c1	i	i	75	i	i
CN1CCN(C(=O)C2CCC(CNS(=O)(=O)c3cccc4cccnc34)CC2)CC1 (stereo not drawn)	i	i	i	i	nt
COc1ccccc1-n1cnc2cc(NC(=O)c3ccco3)ccc21	i	i	i	i	nt
O=C(c1ccco1)N1CCN(C(=O)c2ccc(COc3ccc4c(c3)CCC4)o2)CC1	i	i	83	i	i
COc1ccc(/C=N/NC(=S)Nc2ccccc2)cc1	nt	i	i	i	nt
CCN(CC)CCc1c(C)[nH]c(C(=O)OCc2ccccc2)c1C	i	i	76	i	i
O=C(CN1C(=O)C2C3C=CC(C4CC34)C2C1=O)Nc1cnc2ccccc2c1 (stereo not drawn)	nt	i	75	i	i
O=C(CCl)Nc1cc(SCC(O)CO)cc([N+](=O)[O-])c1 (stereo not drawn)	nt	i	81	i	77
CCC(=O)Nc1cc(SCCO)cc([N+](=O)[O-])c1	i	i	i	i	nt
COC(=O)c1ccccc1NC(=S)NC(=O)COc1ccccc1	i	i	i	i	nt
CCCCNC(=O)/C=C/c1ccc(S(=O)(=O)Nc2ccc(OC)cc2)cc1	nt	i	i	i	nt
CC1CCN(C(=O)CCc2ccc(Oc3cc([N+](=O)[O-])cc([N+](=O)[O-])c3)cc2)CC1	i	i	i	i	nt
SMILES	SDO1 yeast rescue	TNF necrop inh	L929 necroptosis	Rad51 HR inh	zVAD death conf
COc1ccc(Cl)cc1NC(=O)C(C)N(C)Cc1cccc(Cl)c1Cl (stereo not drawn)	i	i	i	i	nt
CCOc1cc(/C=C2/SC(=S)NC2=O)ccc1OC(=O)c1ccco1	nt	i	79	i	i
CC(=O)c1ccc2noc(-c3ccccc3)c2c1	nt	i	76	i	i
Cc1ccc2[nH]c3c(c2c1)CCc1cn[nH]c1-3	i	92	89	nt	80
O=C(CN1CCCCC1)NCC1(c2ccccc2)CCCC1	nt	i	i	i	nt
COc1ccc(-n2cnc3cc(NC(=O)c4ccco4)ccc32)cc1	i	i	83	i	i
CCCc1nc2oc3ccccc3c(=O)c2c(=O)n1CCCOC	nt	i	i	i	nt
CCCN1CCN(CCCNC(=O)c2cc3c(=O)n(C)c4ccccc4c3n2C)CC1	i	i	i	i	nt
O=C(OCn1ncc(Cl)c(Cl)c1=O)c1ccccc1Cl	i	i	101.8	i	64.2
Cc1nn(Cc2ccccc2)c(C)c1NC(=O)CSc1n[nH]c(C)c1[N+](=O)[O-]	i	i	i	nt	nt
Cc1cccc2cc(C#N)c(SCC(=O)NCC3CCCO3)nc12 (stereo not drawn)	i	i	i	i	nt
CCOc1cc(N2CCOCC2)c(OCC)cc1NC(=O)CN1CCN(Cc2ccc3c(c2)OCO3)CC1	nt	i	i	i	nt
Cc1ccccc1Oc1cc(-n2ncc(Cl)c(Cl)c2=O)ncn1	i	i	84.9	i	i
O=C(Nc1ccc2c(c1)ncn2C1CCCCC1)c1ccco1	i	i	82	i	i
